14-3-3 Bad PPI: disrupts binding of bovine 14-3-3 zeta to phospho-Bad peptide; 220,000 tested, 0.71% active; TR-FRET 14-3-3zeta/Dy647-pBad peptide displacement, 1 h; inhibition, % at 21.7 µM; AID 781;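 active means inhibition above about 70%, limit read from the data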;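 further: 0% = full 14-3-3 plus peptide FRET controls and 100% = background without 14-3-3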
RBBP9 inh: inhibitors of human serine hydrolase RBBP9. O75884. recombinant RBBP9, FP-Rh probe fluorescence polarization. inhibition, % at 7.94 µM. 220,000 tested, 0.2% active. AID 1515;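 active means inhibition above the campaign mean of all tested compounds plus 3 SD, cut at about 14% in these data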;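 further: plate controls were DMSO wells with RBBP9 for no effect and wells lacking RBBP9 protein for full effect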
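Assay system: recombinant human RBBP9; Reagent: Serine-hydrolase probe FP-Rh, 375 nM pre-mixing; Doses: 7.94 µM single dose, 0.794% DMSO; Incubation: 30 min then 45 min, 25 °C; Detection: fluorescence polarization (mP), excitation 525 nm, emission 598 nm; Evaluation: percent inhibition from mP, scaled between DMSO and no-protein wells.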
WT yeast gro inh: growth inhibition of WT yeast, mitochondrial fusion screen. mitochondrial fusion phenotypic screen, WT strain. inhibition, % at 10 µM. 190,000 tested, 2.1% active. AID 1362; in the data active means inhibition above about 58%; tested in S. cerevisiae
KCC2 mod: modulates chloride dependent transport by human KCC2; Q9H2X9; KCC2 cells, thallium flux FluoZin-2 fluorescence; B-score of Tl+ flux slope (higher = more flux/activation; lower = inhibition) at 10 µM; 190,000 tested, 2.2% active; AID 1456;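 active means thallium flux slope and its plate-corrected score both differing from the plate sample mean at a set confidence after two filtering rounds, in either direction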;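 further: slope of fluorescence scaled to starting intensity during 10 to 20 s after thallium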
Target sequence (Q9H2X9 whole entry, looked up): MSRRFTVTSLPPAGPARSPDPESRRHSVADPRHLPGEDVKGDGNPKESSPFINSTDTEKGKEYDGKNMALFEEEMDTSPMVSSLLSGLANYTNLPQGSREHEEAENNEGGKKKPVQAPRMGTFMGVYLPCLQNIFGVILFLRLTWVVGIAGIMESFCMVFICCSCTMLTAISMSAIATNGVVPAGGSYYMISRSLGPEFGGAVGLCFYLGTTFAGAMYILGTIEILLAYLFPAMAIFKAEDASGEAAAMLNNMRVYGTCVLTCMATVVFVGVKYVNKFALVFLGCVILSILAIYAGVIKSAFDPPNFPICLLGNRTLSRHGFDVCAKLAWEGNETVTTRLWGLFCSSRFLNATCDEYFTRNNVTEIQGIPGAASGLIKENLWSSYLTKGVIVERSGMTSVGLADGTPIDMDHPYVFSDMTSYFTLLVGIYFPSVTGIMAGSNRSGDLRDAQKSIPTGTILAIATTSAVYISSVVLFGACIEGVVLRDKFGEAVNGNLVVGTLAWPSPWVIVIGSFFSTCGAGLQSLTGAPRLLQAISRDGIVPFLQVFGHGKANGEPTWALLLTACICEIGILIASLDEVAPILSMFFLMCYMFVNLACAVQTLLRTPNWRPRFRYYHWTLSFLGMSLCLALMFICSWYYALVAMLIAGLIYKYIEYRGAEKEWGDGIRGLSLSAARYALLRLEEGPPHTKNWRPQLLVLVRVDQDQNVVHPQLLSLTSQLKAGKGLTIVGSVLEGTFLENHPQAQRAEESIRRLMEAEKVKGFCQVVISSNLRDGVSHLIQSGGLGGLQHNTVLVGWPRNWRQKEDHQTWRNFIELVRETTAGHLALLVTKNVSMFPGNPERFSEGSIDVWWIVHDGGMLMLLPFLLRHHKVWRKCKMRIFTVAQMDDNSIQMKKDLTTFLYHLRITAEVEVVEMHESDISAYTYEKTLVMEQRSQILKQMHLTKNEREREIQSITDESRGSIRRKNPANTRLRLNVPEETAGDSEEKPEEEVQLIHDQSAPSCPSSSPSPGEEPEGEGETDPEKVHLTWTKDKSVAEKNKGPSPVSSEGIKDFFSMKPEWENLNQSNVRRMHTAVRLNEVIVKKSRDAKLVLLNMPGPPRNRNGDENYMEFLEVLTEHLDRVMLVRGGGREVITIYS
p47phox inh: blocks human p47phox regulatory protein of NADPH oxidases; P14598; 220,000 tested, 0.53% active; p47phox/p22phox peptide binding, fluorescence polarization, 2 h; inhibition, % at 24.7 µM;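 active means inhibition above about 30%, limit read from the data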;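 further: 0% = p47phox with labelled peptide and 100% = labelled peptide alone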
ROMK primary: modulators of human ROMK potassium channel; Tet-inducible ROMK, thallium flux fluorescence; actives lie on both sides; 130,000 tested, 2% active; B-score at 10 µM; P48048;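 active means signal ratio slope over the read window, or its plate-corrected B-score, at least 3 SD from the plate mean, either direction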;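 further: B-score of the F/F0 ratio slope over 7 to 12 s after thallium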
KCC2 sec1: KCC2 (human) modulation, secondary assay. HEK293-KCC2, thallium flux, FluoZin2 fluorescence; active compounds read high. 3,700 tested, 15% active. normalised thallium flux (F/F0 slope) at 10 µM. AID 1713. shares compounds with KCC2 mod;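 active means thallium flux slope above the same plate's solvent-only control mean plus 3 SD; inconclusive means the two replicate wells disagree; inactive means no significant difference from solvent-only control wells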
KCC2 bumet counter: thallium flux persisting under bumetanide in KCC2 cells, counter-screen secondary assay. shares compounds with KCC2 mod. HEK293-KCC2 + bumetanide/ouabain, thallium flux FluoZin2; active compounds read high. normalized thallium flux at 10 µM. 3,700 tested, 49% active. AID 1714;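 active means thallium entry rate above the same plate's blocked-transporter control wells by more than 3 SD; inconclusive means the two repeat wells disagree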;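 further: raw slope of fluorescence over initial fluorescence between 10 and 20 s after thallium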
KCC2 sec2: KCC2 (human) modulation, second secondary assay; shares compounds with KCC2 mod; HEK293-KCC2, thallium flux FluoZin2 fluorescence; actives lie on both sides; F/F0 rise rate, 10–20 s post-thallium; normalized thallium flux at 10 µM; 3,700 tested, 23% active; AID 1715;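 active means thallium flux slope more than 3 SD above or below the plate's solvent-only control mean, mostly below; inconclusive means the two repeat wells disagreed; inactive means no significant shift from solvent-only controls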;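 further: raw slope with 0.1% DMSO as baseline and bumetanide as block control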
HEK293 Tl flux: parental HEK flux effect, counter-screen. 3,700 tested, 46% active. HEK293 parental cells, thallium flux FluoZin2, ouabain; baseline-ratio fluorescence slope, 10–20 s after thallium. thallium flux rate (normalised fluorescence) at 10 µM. shares compounds with KCC2 mod;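 active means thallium flux rate significantly above the same plate's solvent-only control wells, beyond their mean plus 3 SD; inconclusive means the two replicate wells gave conflicting results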
KCC2 ouabain: confirmation of human KCC2 modulators with ouabain. shares compounds with KCC2 mod. HEK293-KCC2, thallium flux FluoZin2 fluorescence; bidirectional: low = inhibitor, high = activator. raw Tl+ flux slope (below DMSO = inhibition, above = activation) at 10 µM. 3,700 tested, 48% active. AID 1717;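 active means thallium flux slope beyond 3 SD from same-plate DMSO control mean in most replicates, usually higher, sometimes lower; inconclusive means repeat tests gave conflicting results; inactive means no significant difference from controls in most replicates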;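 further: slope of initial-normalized fluorescence between seconds 10 and 20 after thallium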
HEK counter2: parental HEK flux effect, counter-screen 2. shares compounds with KCC2 mod. HEK293 parental, thallium flux FluoZin-2 fluorescence slope. thallium flux slope at 10 µM. 3,700 tested, 33% active. AID 1718;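 active means thallium flux slope above the same plate's solvent-control mean plus 3 SD in both duplicate wells; inconclusive means duplicate wells that disagreed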;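 further: run without ouabain in cells lacking the KCC2 cotransporter; slope of fluorescence scaled to its starting value between 10 and 20 s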
* = called active by the depositor; ? = inconclusive; / = not tested or not shown. Most compounds without a hit are left out; they make up all but 5.8% or so of the library.

SMILES	14-3-3 Bad PPI	RBBP9 inh	WT yeast gro inh	KCC2 mod	p47phox inh	ROMK primary	others
CC(=O)c1c(C)n(Cc2ccccc2Cl)c2ccc(O)cc12	-2.8	-6.0	-17.5	1.35	115.3*	0.429
CCOC(=O)C1SC2(C(F)F)CC1(O)c1c(c(OC)c3occc3c1OC)O2 (stereo not given)	-17.4	2.8	63.9*	-0.744	-0.5	-1.9
Cc1nc2cc(C(F)(F)F)ccc2n1C1CCN(Cc2nnnn2Cc2ccc3c(c2)OCO3)CC1	-0.9	-1.0	15.3	-4.7*	-8.7	-0.47	KCC2 sec1=0.0049;KCC2 bumet counter=0.00517;KCC2 sec2=?;HEK293 Tl flux=0.00715;KCC2 ouabain=?;HEK counter2=0.0112
O=C(c1ccco1)c1cn(Cc2ccc(Cl)cc2)c2ccccc12	6.0	-8.4	68.9*	-1.39	-10.5	-1.03
COC(=O)C1CN(C#N)N(c2ccc(Cl)cc2)C12c1ccccc1-c1ccccc12 (stereo not given)	-0.5	-6.9	74.0*	-0.0537	12.8	/
Cc1cc(C)c(-n2c(O)c(/C=N/N3CCCCC3c3cccnc3)c(=O)[nH]c2=O)c(C)c1 (stereo not given)	-2.3	8.3	-12.3	-1.12	-17.0	/
O=P(Nc1cccnc1)(Oc1ccccc1Cl)Oc1ccccc1Cl	0.6	-6.6	3.6	-1.25	-9.8	-1.06
CC(C)CC(NC(=O)C1CCCCC1)C(=O)N1CCC2(CC1)OCCO2 (stereo not given)	5.1	3.0	-2.2	/	1.2	-0.136
COC(=O)c1c(C)[nH]c(C(=O)C(C)[N+]23CCN(CC2)CC3)c1C (stereo not given)	80.6*	-3.5	-12.1	-0.418	-4.0	0.145
COc1ccc(C(=O)O/N=C(/C(N)=O)P(=O)(OC(C)C)OC(C)C)cc1	-5.1	-5.7	/	-0.93	-9.6	/
CCOC(=O)CC(NC(=O)C(Cc1ccc(N(CCCl)CCCl)cc1)NC(C)=O)C(=O)OCC (stereo not given)	-2.1	-5.0	-13.8	-0.0679	-2.2	0.97
CCC(=NCC1CCCO1)c1c(O)n(-c2ccccc2C)c(=O)[nH]c1=O (stereo not given)	-2.1	-1.0	/	0.307	-6.2	/
C=C1[C@@H](C)[C@H]2[C@H](Cc3ccccc3)NC(=O)[C@]23OC(=O)/C=C/[C@H](O)CCC[C@@H](C)C/C=C/[C@H]3[C@@H]1O	2.3	4.8	1.3	-0.421	30.5*	/
CC(=O)c1c(C)n(CC2CCCO2)c2ccc(O)cc12 (stereo not given)	5.1	-0.7	1.2	0.225	-4.9	/
COC(=O)c1ccc(COc2cc(C)cc3oc(=O)c4c(c23)CCCC4)o1	10.9	-4.0	20.1	/	0.2	-0.22	KCC2 sec1=0.00749;KCC2 bumet counter=0.00444;KCC2 sec2=0.0272;HEK293 Tl flux=0.00491*;KCC2 ouabain=?;HEK counter2=0.00845
Cc1nc2ccccc2c(=O)n1-c1ccc(Br)cc1[N+](=O)[O-]	5.3	-6.0	2.5	0.247	-8.9	-0.0969
O=C1C(=O)c2ccccc2-c2ccccc21	-3.3	2.7	96.8*	0.727	-3.3	/
O=C(C1CC(=O)N(C2CCCCCCC2)C1)N1CCC2(CC1)OCCO2 (stereo not given)	4.5	2.3	-1.3	0.666	34.5*	/
O=c1[nH]c(=O)n(Cc2ccco2)c(O)c1C=NCc1cccs1	-5.3	9.4	-0.3	/	-17.9	0.536
CN1C2c3ccccc3C3C4c5ccccc5C(C31)C(C2[N+](=O)[O-])N4C (stereo not given)	-6.2	-0.5	/	-0.106	91.8*	/
CCN1C(=O)/C(=C/c2ccc3c(c2)CCN3CCCCl)C(=O)NC1=S	-28.0	3.5	17.8	-0.0611	3.2	-0.849
Cc1cc(OCC(=O)O)c2c3c(c(=O)oc2c1)CCCC3	23.1	6.5	16.4	0.117	-4.2	/
Cc1nc2cc(C(F)(F)F)ccc2n1C1CCN(Cc2nnnn2Cc2cccs2)CC1	9.3	-1.5	3.6	-1.34	2.0	-0.445
CCN1C(=O)/C(=C\c2ccc([N+](=O)[O-])s2)C(=O)NC1=S	94.3*	-2.1	35.2	0.00156	-12.3	0.166
O=C(O)c1[nH]c(=O)[nH]c(=O)c1F	-21.4	-4.0	/	-0.14	-6.0	/
SMILES	14-3-3 Bad PPI	RBBP9 inh	WT yeast gro inh	KCC2 mod	p47phox inh	ROMK primary	others
O=C(Cn1nc(-c2ccccc2)ccc1=O)N1CCC2(CC1)OCCO2	-6.7	-10.3	2.6	-0.00428	-12.1	0.0292
CCOc1cc(C2C(C#N)=C(N)Oc3c2c(=O)oc2ccccc32)ccc1OC(=O)c1cccs1 (stereo not given)	-3.0	-4.0	21.0	-0.1	-11.5	/
C=CCN1C(=O)/C(=C/c2ccc3c(c2)CCCN3CCC)C(=O)NC1=S	7.7	-6.9	17.8	0.901	42.9*	-1.24
CCNC(=O)NC(=O)C(C)OC(=O)c1c(C)nn(Cc2ccccc2Cl)c1Cl (stereo not given)	-3.3	-8.0	5.3	-0.102	-10.3	0.666
COc1ccccc1OCCCn1cc(C(=O)c2ccco2)c2ccccc21	2.8	-7.0	31.0	-1.52	-7.8	/
CN1C(=O)CN=C(c2ccccc2)c2cc([N+](=O)[O-])ccc21	6.0	1.4	-16.8	0.945	-4.2	/
O=C(C1CCC(=O)N1C1CCCC1)N1CCC2(CC1)OCCO2 (stereo not given)	5.5	-6.7	3.5	-0.0374	-7.7	/
CC(C)C[C@H](NC(=O)[C@@H]1CCCN1C(=O)[C@@H](N)Cc1ccc(O)cc1)C(=O)NCC(N)=O	3.7	-2.0	-12.1	-3.08*	0.5	-0.36	KCC2 sec1=?;KCC2 bumet counter=0.00572*;KCC2 sec2=0.031;HEK293 Tl flux=?;KCC2 ouabain=0.0208;HEK counter2=0.0115
CCN(CC)S(=O)(=O)N1CCC(C(=O)N2CCC3(CC2)OCCO3)CC1	-3.8	0.7	-6.8	1.29	-5.8	0.37
COC(=O)c1c(N)n(Cc2ccc(OC)cc2)c2nc3ccccc3nc12	-11.5	-5.6	70.6*	-0.0363	-10.6	-0.0893

Screening data: PubChem BioAssay, several laboratories
